Bioassay records from PubChem.
This is one part of a sample in which hits are shown more often than they occur.
Diaphorase act: counter-screen for diaphorase-based assays: diaphorase activators and chemical reducers. Diaphorase/resazurin coupled assay, resorufin fluorescence, 16 min; stronger effect = higher value; 1 = vehicle wells, 0 = NADH-free wells. activation factor at 20 µM. hit rate 0.005% among 190,000. AID 1229;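 active means diaphorase activity raised at least twofold by the compound at 20 µM; inactive means activation factor below 2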
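test system = bacterial diaphorase enzyme (C. kluyveri) | quantity = enzyme 0.07 U/mL final | reagent = NADH substrate 0.114 mM plus resazurin dye 0.1 mM, final | incubation = 16 min enzyme reaction, ambient temperature | buffer or medium = HEPES pH 7.4 buffer with MgCl2 and Tween 20 | signal = fluorescence of resorufin, 544 nm excitation, 590 nm emission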
Lmaj promast: Leishmania major promastigote growth inhibition | Leishmania major promastigotes, resazurin fluorescence viability | inhibition, % at 10 µM | hit rate 9% among 200,000;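 further: promastigotes grown with compound for 44 hours at 28 °C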
G6PDH CS: counter-screen for G6PDH assay hits: L. mesenteroides G6PDH inhibition; Purified L. mesenteroides G6PDH, diaphorase/resazurin coupled fluorescence, 45 min; hit rate 0.12% among 200,000; AID 1020; inhibition, % at 5 µM
PfGluPho inh: PfG6PD (Plasmodium falciparum) enzyme inhibition; hit rate 0.78% among 350,000; PfGluPho enzyme, NADPH resazurin-diaphorase fluorescence; inhibition, % at 20 µM;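 active means inhibition reaching at least a set limit at 20 µM in the primary screen, cut at about 59% in these data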;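 further: 0% = DMSO wells with substrate and 100% = DMSO wells lacking glucose-6-phosphate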
DTT redox prof: compounds producing H2O2 with reducing agent – biochemical, NIH compound library profiling, artefact control for MLSCN library redox annotation, primary screen; DTT-dependent redox cycling H2O2, phenol red/HRP absorbance; 100% = 100 µM peroxide control, 0% = buffer; activation, % at 10 µM; hit rate 0.03% among 200,000; AID 878;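 active means activation of at least 50% relative to the plate's high and low controls in the primary single-dose screen; inactive means activation below 50%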;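 further: compound incubated with DTT at 0.8 mM final as the reducing agent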
Diaphorase inh: inhibits diaphorase or chemically oxidizes, flagging diaphorase assay artifacts | diaphorase resazurin-to-resorufin fluorescence, NADH, 16 min; bacterial (C. kluyveri) enzyme, not human | inhibition, % at 20 µM | AID 1217 | hit rate 0.69% among 190,000;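 active means primary screen inhibition at 20 µM above a set limit, cut at about 50% in these data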;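 further: plate controls were DMSO with full reaction for no effect and wells lacking NADH for full effect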
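Test system: diaphorase enzyme from Clostridium kluyveri; amount: diaphorase at 0.14 U/mL in enzyme working solution; detection: fluorescence of resorufin formed from resazurin, Ex 544/Em 590 nm; times: reaction incubation of 16 min at room temperature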
An asterisk follows results filed as active; . = no result given. Unless noted, no stated cut-off is given here; in the data, active means inhibition above about 50%; inactive means the rest.

SMILES	Diaphorase act	Lmaj promast	G6PDH CS	PfGluPho inh	DTT redox prof	Diaphorase inh
O=c1ccc(Oc2nc(N3CCCCC3)nc(N3CCCCC3)n2)n[nH]1	0.9	-1	1	21	0	11
CN1c2ccccc2N(C)C1(C)c1cccc2ccccc12	0.4	35	-4	32	0	59*
O=C(Nc1cc(C(F)(F)F)ccc1N1CCOCC1)c1cccs1	0.9	-1	4	21	1	12
CN(Cc1nc2ccccc2c(=O)[nH]1)C(=O)c1ccccc1OCc1ccc(Cl)cc1	.	.	.	34	.	.
COc1ccc(-c2[nH]n(-c3ccc([N+](=O)[O-])cc3)c(=O)c2C=NCCN2CCNCC2)cc1	.	34	11	.	1	.
Cc1nn(C2CCS(=O)(=O)C2)c(Cl)c1/C=C/C(=O)OCC(=O)c1cc(C)n(-c2ccc(F)cc2)c1C (stereo not given)	0.8	98*	-2	13	0	20
CCS(=O)(=O)NCC(c1cccnc1)N1CCN(c2ccccc2)CC1 (stereo not given)	1	38	-2	0	-1	-4
O=[N+]([O-])c1ccc(NCCCNS(=O)(=O)c2ccc(Cl)cc2)c(Cl)c1	0.8	94*	-2	6	-4	20
C/C(=N\NC(=O)C1(C)CC1(Br)Br)c1cccc(NC(=O)C(C)(C)C)c1 (stereo not given)	1	60*	15	16	0	0
Cn1c(=O)n(C)c2cc(NC(=O)CSc3nnc(-c4ccccc4O)n3-c3ccccc3)ccc21	0.9	60*	-66	-28	-3	15
COc1cc(NC(=O)CN2CCCCC2C)c(C)cc1[N+](=O)[O-] (stereo not given)	1	69*	7	5	.	-4
CC(C(=O)Nc1ccc2c(c1)OCO2)N(c1ccc(Cl)cc1)S(C)(=O)=O (stereo not given)	1.1	97*	1	-4	0	-8
COc1cc(/C=C/C(=O)N2CCCc3ccccc32)cc(OC)c1OC	1	50*	8	-10	-1	4
CC(C)(C)c1ccc(/C=N/Nc2nncn2N)cc1	.	.	.	57	.	.
CC(C)c1nc(C(=O)N2CCCC(CCC(=O)N(C)CCc3ccccn3)C2)cs1 (stereo not given)	0.8	11	16	-10	0	15
O=C(Nc1nc(-c2ccncc2)cs1)C1c2ccccc2Oc2ccccc21	0.8	90*	3	-5	0	17
CC(C)(C)CC(=O)NC(=S)NCc1ccco1	0.9	3	2	2	0	7
O=C(CSc1nccc(=O)[nH]1)Nc1ccc(F)c([N+](=O)[O-])c1	0.8	51*	0	-20	.	17
O=C(c1ccc2c(=O)n(Cc3ccccc3)c(=S)[nH]c2c1)N1CCOCC1	.	.	.	-8	.	.
O=C(COC(=O)c1cccc(NS(=O)(=O)c2ccc(F)c(F)c2)c1)NC(=O)NC1CCCCC1	0.8	82*	3	-17	0	20
Fc1cccc2sc(Nc3nnc(-c4ccco4)o3)nc12	0.5	-3	13	1	-2	48
Cc1ccc2c(c1)cc(CN(Cc1ccc3c(c1)OCO3)S(=O)(=O)c1ccccc1)c1nnnn12	0.8	99*	12	6	5	21
Cn1cc(CN2CCCCC2CO)c(-c2ccc(Oc3ccccc3)cc2)n1 (stereo not given)	0.9	63*	7	-9	-1	9
CCOC(=O)C1(Cc2cccc(OC)c2)CCN(Cc2ccccc2OC)CC1	0.9	20	20	1	-1	15
COc1ccc(/C=N/n2c(N)c(S(=O)(=O)c3cccs3)c3nc4ccccc4nc32)cc1OC	0.8	62*	8	-10	0	20
N#C/C(=C\c1ccc([N+](=O)[O-])o1)c1nc2ccccc2[nH]1	0.9	100*	-23	51	1	8
CCN(CC)CCC(C)OC(c1ccccc1)c1ccccc1 (stereo not given)	0.8	100*	6	-1	0	20
COc1ccccc1CN(C)S(=O)(=O)c1cccs1	.	.	.	24	.	.
Cc1cccc2sc(NC(=O)C3c4ccccc4Oc4ccccc43)nc12	0.8	81*	2	8	1	24
